Measurements: PubChem BioAssay AID623874 (Vanderbilt Specialized Chemistry Center, 2012)
Active and inactive are the calls of the source.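 How the source made its calls: active means glutamate fold shift at least 2 as enhancer or at most 0.5 as blocker, actives on both sides; inactive means the rest.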

Biological target: Metabotropic glutamate receptor 1 (Rattus norvegicus) (UniProt P23385)
Experiment: off-target mGlu1 activity of candidates – cell-based, calcium flux, rat, selectivity assay for mGlu4 PAM lead optimization, SAR follow-up (AID 623874)
Conditions: rat mGlu1 cells, Fluo-4 calcium flux, glutamate CRC shift; at 10 µM
Summary of the method: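 Doses: One dose, 10 µM final | Assay system: Fluo-4-loaded cells | Measured by: Fluo-4 calcium fluorescence | Medium: HEPES-buffered HBSS plus probenecid, pH 7.3 | Also added: Glutamate agonist | Timing: About 2.5 min compound pre-incubation before glutamate addition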

Sequence of Metabotropic glutamate receptor 1 (Rattus norvegicus) (P23385 whole entry, looked up): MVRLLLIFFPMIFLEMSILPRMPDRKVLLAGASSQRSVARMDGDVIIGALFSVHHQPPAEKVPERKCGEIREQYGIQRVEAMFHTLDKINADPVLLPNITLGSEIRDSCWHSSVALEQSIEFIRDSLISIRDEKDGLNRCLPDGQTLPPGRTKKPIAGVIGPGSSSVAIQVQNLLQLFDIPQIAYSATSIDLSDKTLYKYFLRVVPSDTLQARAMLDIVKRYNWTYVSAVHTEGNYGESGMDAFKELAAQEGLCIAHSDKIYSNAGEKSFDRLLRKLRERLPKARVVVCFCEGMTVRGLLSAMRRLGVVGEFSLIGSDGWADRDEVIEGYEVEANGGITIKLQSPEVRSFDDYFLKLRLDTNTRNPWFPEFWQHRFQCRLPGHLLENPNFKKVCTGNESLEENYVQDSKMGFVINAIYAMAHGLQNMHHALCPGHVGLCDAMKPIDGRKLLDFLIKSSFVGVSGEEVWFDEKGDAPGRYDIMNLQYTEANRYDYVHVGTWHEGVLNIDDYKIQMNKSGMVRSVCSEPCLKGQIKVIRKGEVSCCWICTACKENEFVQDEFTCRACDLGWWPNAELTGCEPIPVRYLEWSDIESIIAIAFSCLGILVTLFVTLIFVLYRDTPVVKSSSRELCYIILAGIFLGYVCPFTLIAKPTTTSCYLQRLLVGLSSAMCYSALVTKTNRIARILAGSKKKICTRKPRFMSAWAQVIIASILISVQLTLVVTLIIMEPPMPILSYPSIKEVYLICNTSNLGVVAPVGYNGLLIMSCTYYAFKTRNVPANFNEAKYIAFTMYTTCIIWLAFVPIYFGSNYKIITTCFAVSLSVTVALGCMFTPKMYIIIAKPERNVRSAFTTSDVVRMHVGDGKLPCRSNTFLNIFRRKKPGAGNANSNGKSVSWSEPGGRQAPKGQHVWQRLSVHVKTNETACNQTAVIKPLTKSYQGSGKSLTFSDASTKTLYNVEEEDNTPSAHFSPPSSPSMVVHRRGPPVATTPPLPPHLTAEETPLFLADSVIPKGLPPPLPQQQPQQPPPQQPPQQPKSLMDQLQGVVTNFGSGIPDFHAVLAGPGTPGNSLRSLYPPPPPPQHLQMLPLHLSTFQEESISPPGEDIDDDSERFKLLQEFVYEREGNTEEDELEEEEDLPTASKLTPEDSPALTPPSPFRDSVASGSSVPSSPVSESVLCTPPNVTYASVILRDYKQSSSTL

fold shift: 1.17 (inactive)
Compound: O=C(Nc1cccc(Cl)c1)c1ccccn1
